Active and inactive are the calls of the source. The calls are words filed in the database; no cut-off is given here.
Key:
CCRF-CEM [1] = assay: Cytotoxicity against human CEM cells assessed as growth inhibition after 72 hrs by MTT assay; assay type: functional
In short: (§1)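 Cells were grown in medium with 10% heat-inactivated FBS plus penicillin/streptomycin: RPMI-1640 for Jurkat and CEM, DMEM for A-431, HAM's F12 for LoVo. The doxorubicin-resistant LoVo subclone was kept with 0.1 µg/mL doxorubicin. Cells were seeded at 5x10^3 per well and pre-incubated 24 h at 37 °C.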

CCRF-CEM [2] = assay: Cytotoxicity against human vinblastin-resistant CEM cells assessed as growth inhibition after 72 hrs by MTT assay; assay type: functional
In short: (§2)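 CEMVbl-100 (vinblastine-selected CEM) was grown in RPMI-1640 with 0.1 µg/mL vinblastine. LoVoDoxo was grown in HAM's F12 with 0.1 µg/mL doxorubicin; parental CEM and LoVo were grown without drug. Media had 10% FBS. 5x10^3 cells were seeded, preincubated 24 h at 37 °C, then exposed 72 h to compound (DMSO <1%). Read-out was MTT; GI50 came from dose-response curves of ≥3 experiments. RI = GI50 resistant / GI50 parental.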

CCRF-CEM [3] = assay: Resistance index, ratio of GI50 for human vinblastin-resistant CEM cells to GI50 for human CEM cells; assay type: functional; in short: as §2
LoVo [4] = assay: Resistance index, ratio of GI50 for human LoVo/DX cells to GI50 for human LoVo cells; assay type: functional; in short: as §2
[5] = Cytotoxicity against human LoVo/DX cells assessed as growth inhibition after 72 hrs by MTT assay; assay type: functional; in short: as §1
LoVo [6] = assay: Cytotoxicity against human LoVo cells assessed as growth inhibition after 72 hrs by MTT assay; assay type: functional; in short: as §1
[7] = molecular target: T1, DNA topoisomerase 1 (Homo sapiens) (UniProt P11387); assay: Inhibition of human DNA topoisomerase 1-mediated DNA single strand cleavage at 5 to 100 uM after 30 mins by agarose gel electrophoresis relative to untreated control
T1 sequence (whole entry): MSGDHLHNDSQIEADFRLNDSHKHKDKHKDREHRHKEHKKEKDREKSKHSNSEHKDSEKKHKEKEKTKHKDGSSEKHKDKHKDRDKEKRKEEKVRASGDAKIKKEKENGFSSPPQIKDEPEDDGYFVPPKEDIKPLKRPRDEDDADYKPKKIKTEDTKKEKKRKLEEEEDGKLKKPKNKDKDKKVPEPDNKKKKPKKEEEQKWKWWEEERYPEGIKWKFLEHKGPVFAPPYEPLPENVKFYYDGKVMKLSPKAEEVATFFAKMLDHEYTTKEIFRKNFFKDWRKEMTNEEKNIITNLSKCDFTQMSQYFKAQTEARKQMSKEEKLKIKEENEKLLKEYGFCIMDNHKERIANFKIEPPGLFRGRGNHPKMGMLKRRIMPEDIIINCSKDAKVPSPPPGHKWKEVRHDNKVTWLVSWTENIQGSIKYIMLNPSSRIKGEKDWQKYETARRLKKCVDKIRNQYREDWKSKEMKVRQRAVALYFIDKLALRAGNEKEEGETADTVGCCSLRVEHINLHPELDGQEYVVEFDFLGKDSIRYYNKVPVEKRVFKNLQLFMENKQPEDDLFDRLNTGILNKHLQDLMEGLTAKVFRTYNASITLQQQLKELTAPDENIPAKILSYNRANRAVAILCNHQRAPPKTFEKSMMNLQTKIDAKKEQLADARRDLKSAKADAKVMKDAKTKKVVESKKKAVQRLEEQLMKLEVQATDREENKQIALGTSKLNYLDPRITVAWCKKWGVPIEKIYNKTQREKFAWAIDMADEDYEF
In short: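 Reactions were set up as for relaxation: human topoisomerase I, 0.250 µg pBR322, compound 5-100 µM, 37 °C for 30 min, stopped with SDS/proteinase K. Samples were run on 0.8% agarose containing 0.5 µg/mL ethidium bromide, then destained in water, so that cleaved/nicked DNA could be detected under UV.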

CC[C@]1(O)C[C@@H]2CN(CCc3c([nH]c4ccccc34)[C@@](C(=O)OC)(c3cc4c(cc3OC)N(C)[C@H]3[C@@](O)(C(=O)OC)[C@H](OC(C)=O)[C@]5(CC)C=CCN6CC[C@]43[C@@H]65)C2)C1 [VINBLASTINE]
GI50 (CCRF-CEM [1]): 4 nM
GI50 (CCRF-CEM [2]): 210 nM
Ratio (CCRF-CEM [3]): 525

COc1cccc2c1C(=O)c1c(O)c3c(c(O)c1C2=O)C[C@@](O)(C(=O)CO)C[C@@H]3O[C@H]1C[C@H](N)[C@H](O)[C@H](C)O1 [DOXORUBICIN]
Ratio (LoVo [4]): 112.5
GI50 [5]: 13500 nM
GI50 (LoVo [6]): 120 nM

CC[C@@]1(O)C(=O)OCc2c1cc1n(c2=O)Cc2cc3ccccc3nc2-1
Activity [7]: Active

— ChEMBL document CHEMBL3351507, “11H-Pyrido[3',2':4,5]pyrrolo[3,2-c]cinnoline and pyrido[3',2':4,5]pyrrolo[1,2-c][1,2,3]benzotriazine: two new ring systems with antitumor activity” (2014)
